Laboratory results published in ChEMBL document CHEMBL1122328, “Hypolipidemic activity of phthalimide derivatives. 2. N-phenylphthalimide and derivatives” (1983).

Tests used:
Mus musculus [1] = assay: Effect on mg of lipid from CF1 male mice after 16 days at a dose of 20 (mg/kg/day); assay type: functional
In short: (§1)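 CF1 male mice dosed ip for 16 days at 10–60 (mg/kg)/day; liver taken and 10% homogenate made in 0.25 M sucrose + 0.001 M EDTA; aliquot extracted by Folch and Bligh–Dyer methods, mg lipid weighed, cholesterol measured by Liebermann–Burchard method; n = 6; % of 1% CMC control.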

Mus musculus [2] = assay: Effect on mg of lipid from CF1 male mice after 16 days at a dose of 40 (mg/kg/day); assay type: functional; in short: as §1
Mus musculus [3] = assay: Effect on neutral lipids from CF1 male mice after 16 days at a dose of 20 (mg/kg/day); assay type: functional
In short: (§2)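 Dosing was ip in CF₁ male mice (~25 g) for 16 days, with compound suspended in 1% carboxymethylcellulose. Liver was then taken and homogenised to 10% in 0.25 M sucrose with 0.001 M EDTA. Lipid was extracted from a 2 mL aliquot by the Folch and Bligh–Dyer methods and total mg of lipid was weighed. Cholesterol (Liebermann–Burchard), triglycerides (kit), neutral lipids and phospholipids were then measured; N = 6; reported as % of vehicle control.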

Mus musculus [4] = assay: Effect on neutral lipids from CF1 male mice after 16 days at a dose of 60 (mg/kg/day); assay type: functional; in short: as §2
Mus musculus [5] = assay: Effect on phospholipids from CF1 male mice after 16 days at a dose of 60 (mg/kg/day); assay type: functional; in short: as §2
Mus musculus [6] = assay: Effect on Serum cholesterol levels on CF1 male mice at a dose of 12.5 (mg/kg)/day after 16 days; assay type: functional
In short: (§3)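 CF1 male mice (~25 g), drug suspended in 1% carboxymethylcellulose in water, given ip daily for 16 days; n = 6; vehicle control. Tail-vein blood on days 9 and 16, serum cholesterol by modified Liebermann–Burchard reaction; day-14 serum triglyceride by commercial kit; expressed as % control.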

Mus musculus [7] = assay: Effect on Serum cholesterol levels on CF1 male mice at a dose of 12.5 (mg/kg)/day after 9 days; assay type: functional; in short: as §3
Mus musculus [8] = assay: Effect on Serum triglceride levels on CF1 male mice at a dose of 12.5 (mg/kg)/day after 14 days; assay type: functional; in short: as §3
Mus musculus [9] = species: Mus musculus; assay: Effect on Serum triglceride levels on Hyperlipidemic induced mice After 2-week diet; assay type: functional
In short: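 Mice fed atherogenic diet for 2 weeks to raise serum lipids, then given drug at 20 (mg/kg)/day ip for a further 2 weeks; serum cholesterol and triglyceride measured after the diet and after 14 days dosing; n = 6; compared with 1% CMC and diet-only controls; % control.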

Mus musculus [10] = assay: Effect on cholesterol from CF1 male mice after 16 days at a dose of 20 (mg/kg/day); assay type: functional; in short: as §1
Mus musculus [11] = assay: In vitro effect on CF1 male mouse onAc-CoA carboxylase after 16 days at a dose of 60 (mg/kg)/day; assay type: functional
In short: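 Mice (CF1 males) given agent ip daily for 16 days in 1% carboxymethylcellulose; liver 10% homogenate in 0.25 M sucrose + 0.001 M EDTA. Acetyl-CoA carboxylase first polymerized 30 min at 37 °C, then incubated 30 min at 37 °C with sodium [14C]bicarbonate (41.0 mCi/mmol); incorporated label counted. Activity as % of vehicle control; N = 6.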

Mus musculus [12] = assay: In vitro effect on CF1 male mouse on Ac-CoA synthetase after 16 days at a dose of 40 (mg/kg)/day; assay type: functional
In short: (§4)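 In vivo enzyme study. CF₁ male mice were dosed ip for 16 days in 1% CMC, and liver was homogenised to 10% in 0.25 M sucrose with 0.001 M EDTA. Enzymes assayed: acetyl-CoA synthetase as hydroxamate at 540 nm after 30 min at 37 °C; HMG CoA reductase with [1-¹⁴C]acetate in 9000g supernatant for 60 min at 37 °C; fatty acid synthetase with [2-¹⁴C]malonyl-CoA; acyltransferase with [³H]glycerol 3-phosphate and microsomes for 10 min; phosphatidate phosphohydrolase as released phosphate at 820 nm after 30 min. N = 6; reported as % control.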

Mus musculus [13] = assay: In vitro effect on CF1 male mouse on Fatty acid synthetase after 16 days at a dose of 40 (mg/kg)/day; assay type: functional; in short: as §4
Mus musculus [14] = assay: In vitro effect on CF1 male mouse on Fatty acid synthetase after 16 days at a dose of 60 (mg/kg)/day; assay type: functional; in short: as §4
Mus musculus [15] = species: Mus musculus; assay: In vitro effect on CF1 male mouse on Ac-CoA synthetase; assay type: functional
In short: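 In vitro test on 10% CF₁ male mouse liver homogenate (0.25 M sucrose, 0.001 M EDTA) with 2.5 μmol test drug. Assays: acetyl-CoA synthetase and citrate lyase as hydroxamate at 540 nm, 30 min, 37 °C; citrate exchange from [¹⁴C]citrate-loaded mitochondria after 10 min with drug; side-chain oxidation by ¹⁴CO₂ from [26-¹⁴C]cholesterol, 18 h, 37 °C; acetyl-CoA carboxylase by [¹⁴C]bicarbonate fixation after 30 min polymerization then 30 min at 37 °C.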

Rattus norvegicus [16] = assay: Effect on very low density Phospholipids Holtzman rats after 14 days administration; assay type: functional
In short: (§5)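 Holtzman male rats (~400 g) received drug at 20 (mg/kg)/day for 14 days. On day 14, blood was collected from the abdominal aorta and serum was separated by centrifugation at 3500 rpm. Lipid content of the lipoprotein fractions was then determined.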

Rattus norvegicus [17] = assay: Effect on very low density Protein Holtzman rats after 14 days administration; assay type: functional; in short: as §5
Rattus norvegicus [18] = assay: Effect on Serum cholesterol levels on Holtzman rats at a dose of 10 (mg/kg)/day after 16 days; assay type: functional
In short: (§6)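 Holtzman male rats (~200 g) dosed orally by intubation needle daily for 16 days, drug suspended in 1% carboxymethylcellulose; n = 6; vehicle control. Tail-vein serum cholesterol on days 9 and 16 by modified Liebermann–Burchard reaction; day-14 serum triglyceride by commercial kit; % control.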

Rattus norvegicus [19] = assay: Effect on Serum cholesterol levels on Holtzman rats at a dose of 10 (mg/kg)/day after 9 days; assay type: functional; in short: as §6
Rattus norvegicus [20] = assay: Effect on Serum cholesterol levels on Holtzman rats at a dose of 20 (mg/kg)/day after 9 days; assay type: functional; in short: as §6
Rattus norvegicus [21] = assay: Effect on Serum cholesterol levels on Holtzman rats at a dose of 30 (mg/kg)/day after 16 days; assay type: functional; in short: as §6
Rattus norvegicus [22] = assay: Effect on Serum triglceride levels on Holtzman rats at a dose of 20 (mg/kg)/day after 14 days; assay type: functional; in short: as §6
Rattus norvegicus [23] = assay: Effect on high density Triglycerides Holtzman rats after 14 days administration; assay type: functional
In short: (§7)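 Holtzman male rats (~400 g) given drug at 20 (mg/kg)/day for 14 days; on day 14 blood taken from the abdominal aorta and serum separated by centrifugation at 3500 rpm; lipid and protein content of the lipoprotein fractions measured.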

Rattus norvegicus [24] = assay: Effect on high density cholesterol Holtzman rats after 14 days administration; assay type: functional; in short: as §7
Rattus norvegicus [25] = assay: Effect on low density Triglycerides Holtzman rats after 14 days administration; assay type: functional; in short: as §7
Rattus norvegicus [26] = assay: Effect on low density Protein Holtzman rats after 14 days administration; assay type: functional; in short: as §7
Mus musculus [27] = assay: Effect on mg of lipid from CF1 male mice after 16 days at a dose of 60 (mg/kg/day); assay type: functional; in short: as §2
Mus musculus [28] = assay: In vivo effect on CF1 male mouse on Lipid content after 16 days at a dose of 10 (mg/kg)/day
Mus musculus [29] = assay: In vivo effect on CF1 male mouse on Lipid content after 16 days at a dose of 40 (mg/kg)/day

CC(=O)c1ccccc1N1C(=O)c2ccccc2C1=O
Control (Mus musculus [1]): 85%
Control (Mus musculus [2]): 80%
Control (Mus musculus [3]): 65%
Control (Mus musculus [4]): 62%
Control (Mus musculus [5]): 86%
Control (Mus musculus [6]): 43%
Control (Mus musculus [7]): 83%
Control (Mus musculus [8]): 56%
Control (Mus musculus [9]): 131%
Control (Mus musculus [10]): 73%
Control (Mus musculus [11]): 57%
Control (Mus musculus [12]): 59%
Control (Mus musculus [13]): 94%
Control (Mus musculus [14]): 100%
Control (Mus musculus [15]): 63%
Control (Rattus norvegicus [16]): 359%
Control (Rattus norvegicus [17]): 66%
Control (Rattus norvegicus [18]): 54%
Control (Rattus norvegicus [19]): 66%
Control (Rattus norvegicus [20]): 76%
Control (Rattus norvegicus [21]): 64%
Control (Rattus norvegicus [22]): 61%
Control (Rattus norvegicus [23]): 63%
Control (Rattus norvegicus [24]): 52%
Control (Rattus norvegicus [25]): 52%
Control (Rattus norvegicus [26]): 95%
Control (Mus musculus [27]): 80%
Control (Mus musculus [28]): 84%
Control (Mus musculus [29]): 80%
